As a reminder, the Papp A→B is the apparent permeability from the apical to the basolateral side of a cell layer. Usually IC50 stands for the midpoint of a concentration-inhibition curve. A word on the inhibition: it is how much of the control response was suppressed. The term Papp denotes a coefficient for how fast a substance crosses the barrier. In general, MRT refers to the average time that molecules of a dose stay in the body. In general, Cmax refers to the maximum level reached in the sampled fluid or tissue. In general, clearance refers to the volume of plasma or blood freed of the substance per unit of time. A high value points to a high capacity for elimination. Broadly, the fraction unbound is free concentration divided by total concentration. What is called bioavailability is the share of a dose that reaches the circulation, judged against a reference dose that is usually intravenous. Low readings indicate little systemic uptake, high ones much systemic uptake. The AUC(0-inf) is the area under the concentration-time curve extrapolated to infinity. Low readings indicate low exposure, high ones high exposure. By logD is commonly meant lipophilicity at a set pH, counting ionised and neutral species.

The structures appear in SMILES notation. Bounds are passed on as bounds.

The nature of series [1]: Hepatic extraction ratio in human liver microsomes. It is filed as ADME, Microsome. The conditions noted are these: read-out: ERH. Background: Liver microsomes are vesicles of endoplasmic reticulum, rich in cytochrome P450 enzymes.
Series [2] is described as follows: (§1) Apparent permeability from apical to basolateral side of MDCK cells. The conditions noted are these: dog. In kind it is ADME, cell-based, Canis lupus familiaris. The essentials: (§2)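 Madin–Darby canine kidney cell monolayers. Permeability measured in the apical-to-basolateral direction and reported as Papp.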
For series [3], the target named is T1, Protein-tyrosine kinase 2-beta (Homo sapiens, UniProt Q14289). Put plainly: Inhibition of PYK2 by PYK2-LI-COR cellular assay.
Series [4] deals with T1, Protein-tyrosine kinase 2-beta. Put plainly: Inhibition of PYK2 assessed as reduction in peptide substrate phosphorylation by fluorimetric method.
The target in another series is hERG (KCNH2) (Homo sapiens, UniProt Q12809). Kind of series: Inhibition of [3H]dofetilide binding to human ERG expressed in HEK293 cells at 10 uM. In kind it is cell-based. Conditions: HEK293 cells that express human ERG, probe [3H]dofetilide.
A further series has as its system MDCK. Described as §1. In kind it is ADME, cell-based, Canis lupus familiaris. Conditions: dog. The procedure, abridged:
as §2

A short description of series [5]: Mean residence time in Sprague-Dawley rat. In kind it is ADME, organism-based. The conditions noted are these: in vivo.
Series [6] can be described thus: Cmax in Sprague-Dawley rat at 10 mg/kg, po. It is filed as ADME, organism-based. The arrangement: dose 10 mg/kg, route oral. The conditions noted are these: in vivo. The essentials:
(§3)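 Sprague–Dawley rats given a single 10 mg/kg oral dose. Cmax and AUCinf taken from the plasma concentration–time profile. Cave calculated as AUCinf divided by the dosing interval in h. Free concentration refers to the unbound fraction in plasma. Values are means of two experiments.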

Series [7] can be described thus: Clearance in Sprague-Dawley rat at 1 mg/kg, iv. It is filed as ADME, organism-based. The arrangement: dose 1 mg/kg, route intravenous. Conditions: in vivo. The procedure, abridged:
(§4)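 Sprague–Dawley rats given 1.0 mg/kg iv. CL and Vdss obtained by non-compartmental fit of the plasma concentration–time profiles. Values are means of two experiments.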

For a further series, the system named is Rattus norvegicus. Kind of series: Average free plasma concentration in Sprague-Dawley rat at 10 mg/kg, po. In kind it is ADME, organism-based. The arrangement: dose 10 mg/kg, route oral. Conditions: in vivo. The essentials: as §3
A short description of series [8]: Fraction unbound in rat plasma at 1 ug/mL. In kind it is ADME, cell-free. The essentials:
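Rat plasma protein binding measured in vivo at a drug concentration of 1 μg/mL. Result expressed as fraction unbound (fu).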

Series [9] in a line: Oral bioavailability in Sprague-Dawley rat at 10 mg/kg, po. In kind it is ADME, organism-based. Conditions: in vivo.
Series [10] in a line: AUC (infinity) in Sprague-Dawley rat at 10 mg/kg, po. It is filed as ADME, organism-based. The arrangement: time infinity, dose 10 mg/kg, route oral. The conditions noted are these: plasma. The essentials:
as §3

Series [11] is described as follows: Lipophilicity, log D of the compound at pH 7.4. It is filed as physicochemical. The conditions noted are these: buffer.
A short description of series [12]: Volume of distribution at steady state in Sprague-Dawley rat at 1 mg/kg, iv. The conditions noted are these: in vivo, read-out: Vdss. The arrangement: dose 1 mg/kg, route intravenous. In kind it is ADME, organism-based. The essentials:
as §4

T1 sequence (Q14289 whole entry): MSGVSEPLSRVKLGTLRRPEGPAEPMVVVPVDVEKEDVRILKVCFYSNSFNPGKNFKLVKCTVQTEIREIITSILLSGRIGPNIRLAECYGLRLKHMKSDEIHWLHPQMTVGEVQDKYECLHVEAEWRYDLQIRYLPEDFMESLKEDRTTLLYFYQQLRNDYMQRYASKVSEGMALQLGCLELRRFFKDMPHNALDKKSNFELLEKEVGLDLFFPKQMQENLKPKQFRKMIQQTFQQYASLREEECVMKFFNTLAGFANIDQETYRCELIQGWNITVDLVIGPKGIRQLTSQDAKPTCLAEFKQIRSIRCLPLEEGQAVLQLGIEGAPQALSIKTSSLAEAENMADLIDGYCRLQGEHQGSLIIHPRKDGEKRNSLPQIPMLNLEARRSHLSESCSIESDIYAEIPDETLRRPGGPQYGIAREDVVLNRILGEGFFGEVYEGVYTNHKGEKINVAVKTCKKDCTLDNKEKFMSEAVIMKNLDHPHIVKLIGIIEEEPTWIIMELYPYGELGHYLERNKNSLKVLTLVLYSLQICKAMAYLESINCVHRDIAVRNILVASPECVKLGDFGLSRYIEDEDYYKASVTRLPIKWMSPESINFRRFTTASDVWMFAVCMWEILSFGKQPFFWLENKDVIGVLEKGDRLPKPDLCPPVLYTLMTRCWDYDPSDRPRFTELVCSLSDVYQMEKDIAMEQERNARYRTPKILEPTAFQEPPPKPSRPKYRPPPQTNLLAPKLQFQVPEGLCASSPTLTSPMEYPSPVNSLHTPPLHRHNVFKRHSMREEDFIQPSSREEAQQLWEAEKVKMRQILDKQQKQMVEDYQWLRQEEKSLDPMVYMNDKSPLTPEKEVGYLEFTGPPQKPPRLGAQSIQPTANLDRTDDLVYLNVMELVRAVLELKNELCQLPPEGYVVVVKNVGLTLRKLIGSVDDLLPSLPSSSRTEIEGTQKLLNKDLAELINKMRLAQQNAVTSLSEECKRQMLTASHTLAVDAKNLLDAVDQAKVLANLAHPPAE
hERG (KCNH2), sequence (Q12809 whole entry): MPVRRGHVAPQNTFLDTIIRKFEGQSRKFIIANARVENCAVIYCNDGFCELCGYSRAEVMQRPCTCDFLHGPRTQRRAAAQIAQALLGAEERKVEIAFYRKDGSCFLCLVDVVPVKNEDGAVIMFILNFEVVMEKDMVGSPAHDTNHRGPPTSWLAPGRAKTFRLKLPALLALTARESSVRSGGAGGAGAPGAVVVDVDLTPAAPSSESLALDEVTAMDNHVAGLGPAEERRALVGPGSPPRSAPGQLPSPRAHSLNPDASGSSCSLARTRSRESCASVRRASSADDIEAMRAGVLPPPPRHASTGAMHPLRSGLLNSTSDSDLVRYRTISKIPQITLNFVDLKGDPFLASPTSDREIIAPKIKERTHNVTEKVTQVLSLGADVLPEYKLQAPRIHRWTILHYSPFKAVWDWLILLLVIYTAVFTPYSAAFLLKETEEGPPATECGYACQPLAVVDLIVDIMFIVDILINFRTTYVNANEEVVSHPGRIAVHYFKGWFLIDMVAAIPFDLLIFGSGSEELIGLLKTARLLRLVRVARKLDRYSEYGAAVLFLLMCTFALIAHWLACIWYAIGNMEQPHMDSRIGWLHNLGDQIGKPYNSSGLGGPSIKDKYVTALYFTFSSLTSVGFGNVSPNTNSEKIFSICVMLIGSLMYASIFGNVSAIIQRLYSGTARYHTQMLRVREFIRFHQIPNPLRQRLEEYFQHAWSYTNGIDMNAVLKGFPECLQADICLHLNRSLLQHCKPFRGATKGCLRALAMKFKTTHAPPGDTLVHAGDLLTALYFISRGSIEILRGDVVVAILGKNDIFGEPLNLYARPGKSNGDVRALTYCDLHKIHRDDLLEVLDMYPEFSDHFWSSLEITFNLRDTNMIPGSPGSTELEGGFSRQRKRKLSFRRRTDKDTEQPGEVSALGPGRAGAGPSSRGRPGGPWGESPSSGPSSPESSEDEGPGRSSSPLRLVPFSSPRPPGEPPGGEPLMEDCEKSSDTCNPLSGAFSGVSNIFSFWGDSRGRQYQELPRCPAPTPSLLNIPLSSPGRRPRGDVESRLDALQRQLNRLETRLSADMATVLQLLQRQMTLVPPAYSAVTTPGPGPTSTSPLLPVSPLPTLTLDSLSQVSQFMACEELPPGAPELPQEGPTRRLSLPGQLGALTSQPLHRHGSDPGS

With `CN(C)[C@@H]1CCC[C@H]1Nc1nc(Nc2ccc([S+](C)(=N)[O-])cc2)ncc1C(F)(F)F` (mixture of isomers), in series [1], the hepatic extraction ratio is less than 0.29. In addition, in series [2], the Papp A→B amounted to 1 ×10⁻⁶ cm/s. The IC50 in series [3] was 320 nM; in series [4], 65 nM. The inhibition at 10 µM at hERG (KCNH2) turned out to be 12%.

With `CCN=[S+](C)([O-])c1ccc(Nc2ncc(C(F)(F)F)c(N[C@@H]3CCC[C@H]3N(C)C)n2)cc1` (mixture of isomers), the Papp A→B in series [2] was 4.7 ×10⁻⁶ cm/s. In addition, 10 µM produced 5.9% inhibition at hERG (KCNH2).

Regarding `CCN=[S+](C)([O-])c1ccc(Nc2ncc(C(F)(F)F)c(N[C@@H]3CCC[C@H]3N(C)C)n2)cc1` (stereo in doubt; (R)-14b), the Papp with MDCK amounted to 9.3 ×10⁻⁶ cm/s.

Consider `CN(C)[C@@H]1CCC[C@H]1Nc1nc(Nc2ccc(S(=O)(=O)NC3CC3)cc2)ncc1C(F)(F)F`, for which, in series [2], the Papp A→B was found to be 4.8 ×10⁻⁶ cm/s. This molecule also returned an inhibition at 10 µM on hERG (KCNH2) of 76%.

For the molecule `CNS(=O)(=O)c1ccc(Nc2ncc(C(F)(F)F)c(N[C@@H]3CCC[C@H]3N(C)C)n2)cc1`, the Papp A→B in [2] was found to be 5.3 ×10⁻⁶ cm/s. On hERG (KCNH2), at 10 µM the inhibition was 50%.

With `CN=[S+](C)([O-])c1ccc(Nc2ncc(C(F)(F)F)c(N[C@@H]3CCC[C@H]3N(C)C)n2)cc1` (stereo in doubt; (S)-14a), in series [5], the MRT amounted to 2.3 h. For the same molecule, the Papp with MDCK came to 5.1 ×10⁻⁶ cm/s. In addition, the Cmax in [6] was determined as 720 nM. The same molecule yielded a clearance in series [7] of 74 mL/min/kg. Further, in the series on Rattus norvegicus, the Cp(f) stood at 76 nM. The same molecule showed a fraction unbound at 1 ug/mL in series [8] of 0.36. Moreover, the bioavailability in series [9] is 100%. In series [10], the AUC(0-inf) came out at 5 µM·h. In addition, in [11], the logD was found to be 1.7. Also, the Vd in series [12] was determined as 13 L/kg.

As for `CN=[S+](C)([O-])c1ccc(Nc2ncc(C(F)(F)F)c(N[C@@H]3CCC[C@H]3N(C)C)n2)cc1` (stereo in doubt; (R)-14a), the Papp in the series with MDCK was determined as 5.7 ×10⁻⁶ cm/s.

In the case of `CC(C)N=[S+](C)([O-])c1ccc(Nc2ncc(C(F)(F)F)c(N[C@@H]3CCC[C@H]3N(C)C)n2)cc1` (mixture of isomers), the hepatic extraction ratio in series [1] worked out at 0.78. The apparent permeability from apical to basolateral (Papp A→B) in series [2] turned out to be 6.6 ×10⁻⁶ cm/s. Further, the results for the IC50 in series [3] and in series [4] were 34 nM and 22 nM, respectively. At hERG (KCNH2), this molecule registered an inhibition at 10 µM of 8.4%.

On to `CN=[S+](C)([O-])c1ccc(Nc2ncc(C(F)(F)F)c(N[C@@H]3CCC[C@H]3N(C)C)n2)cc1` (mixture of isomers), for which the Papp A→B in [2] came out at 4.4 ×10⁻⁶ cm/s.

On to `CN(c1ccccc1CNc1nc(Nc2ccc3c(c2)CC(=O)N3)ncc1C(F)(F)F)S(C)(=O)=O`, for which, in series [2], the Papp A→B worked out at 9.2 ×10⁻⁶ cm/s. At hERG (KCNH2), this molecule returned an inhibition at 10 µM of 41%.

Regarding `CC[S+]([O-])(=NC)c1ccc(Nc2ncc(C(F)(F)F)c(N[C@@H]3CCC[C@H]3N(C)C)n2)cc1` (stereo partly drawn), the hepatic extraction ratio in [1] worked out at 0.58. In addition, the Papp A→B in series [2] came to 7.8 ×10⁻⁶ cm/s. Besides, the IC50 in [3] turned out to be 24 nM; in series [4], 21 nM. The molecule further yielded an inhibition at 10 µM at hERG (KCNH2) of 2%.

In series [5], `CN(C)[C@@H]1CCC[C@H]1Nc1nc(Nc2ccc(S(C)(=O)=O)cc2)ncc1C(F)(F)F` yielded an MRT of 3.7 h. In series [2], the Papp A→B was 9.5 ×10⁻⁶ cm/s. This molecule also showed a clearance in series [7] of 42 mL/min/kg. Further, in series [8], the fraction unbound at 1 ug/mL came to 0.3. Also, in [11], the logD turned out to be 1.5. In addition, the Vd in series [12] turned out to be 13 L/kg.

For `CCN=[S+](C)([O-])c1ccc(Nc2ncc(C(F)(F)F)c(N[C@@H]3CCC[C@H]3N(C)C)n2)cc1` (stereo in doubt; (S)-14b), the Papp in the series with MDCK came to 8.3 ×10⁻⁶ cm/s.

Source of the values: ChEMBL document CHEMBL1781887, “Sulfoximine-substituted trifluoromethylpyrimidine analogs as inhibitors of proline-rich tyrosine kinase 2 (PYK2) show reduced hERG activity” (Bioorg Med Chem Lett, 2009).
